Active and inactive are the calls of the source. The calls are words filed in the database; no cut-off is given here.
Key:
[1] = system: Mus musculus; experiment: Anticonvulsant activity against subcutaneous pentylenetetrazole induced convulsions in mice 4 hours after ip administration of 600 mg/kg; No=No activity; assay type: functional, organism-based; set-up: dose 600 mg/kg
How it was run: (§1)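 Male Carworth Farms No. 1 mice were dosed ip with compound in 30% PEG 400, at 30–600 mg/kg, and read at 30 min and 4 h. Pentylenetetrazole was given at 85 mg/kg as a 0.5% solution sc in the posterior midline. Protection meant no single episode of clonic spasms lasting at least 5 s over a 30-min observation.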

[2] = system: Mus musculus; experiment: Anticonvulsant activity against maximal electroshock (MES) induced seizures in mice 30 minutes after ip administration of 600 mg/kg; NA=No activity; assay type: functional, organism-based; set-up: dose 600 mg/kg
How it was run: (§2)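 Male Carworth Farms No. 1 mice were dosed ip with compound in 30% polyethylene glycol 400, at 30, 100 and 300 mg/kg and sometimes 600 mg/kg, and tested 30 min and 4 h later. A drop of 0.9% saline went in the eye, then 60-cycle AC at 50 mA was given for 0.2 s via corneal electrodes. Protection meant abolition of hind limb tonic extension.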

[3] = system: Mus musculus; experiment: Compound was tested for toxicity by rotarod assay method in mice 4 hours after ip administration at 600 mg/kg; no activity; assay type: organism-based; set-up: dose 600 mg/kg, route intraperitoneal; settings: in vivo
[4] = system: Mus musculus; experiment: Compound was tested for toxicity by rotarod assay method in mice 30 min after ip administration at 600 mg/kg; no activity; assay type: organism-based; set-up: dose 600 mg/kg, route intraperitoneal; settings: in vivo, 0.5 h
[5] = system: Mus musculus; experiment: Anticonvulsant activity against subcutaneous pentylenetetrazole induced convulsions in mice 30 min after ip administration of 600 mg/kg.; assay type: functional, organism-based; set-up: dose 600 mg/kg; how it was run: as §1
[6] = system: Mus musculus; experiment: Anticonvulsant activity against maximal electroshock (MES) induced seizures in mice 4 hours after ip administration of 600 mg/kg.; assay type: functional, organism-based; set-up: dose 600 mg/kg; how it was run: as §2
[7] = system: Mus musculus; experiment: Anticonvulsant activity against sc pentylenetetrazole-induced convulsions in mice 4 hr after ip administration of 600 mg/kg; A=Active; assay type: functional, organism-based; set-up: dose 600 mg/kg; how it was run: as §1
[8] = system: Mus musculus; experiment: Compound was tested for toxicity by rotarod assay method in mice 30 min after ip administration of 300 mg/kg; A=Active; assay type: organism-based; set-up: dose 300 mg/kg, route intraperitoneal; settings: in vivo, 0.5 h
[9] = system: Mus musculus; experiment: Anticonvulsant activity against maximal electroshock (MES) induced seizures in mice 4 hours after ip administration of 600 mg/kg; A=Active; assay type: functional, organism-based; set-up: dose 600 mg/kg; how it was run: as §2
[10] = system: Mus musculus; experiment: Compound was tested for toxicity by rotarod assay method in mice 4 hours after ip administration of 600 mg/kg; A=Active; assay type: organism-based; set-up: dose 600 mg/kg, route intraperitoneal; settings: in vivo
[11] = system: Mus musculus; experiment: Anticonvulsant activity against maximal electroshock (MES) induced seizures in mice 30 minutes after ip administration of 100 mg/kg; A=Active; assay type: functional, organism-based; set-up: dose 100 mg/kg; how it was run: as §2
[12] = system: Mus musculus; experiment: Anticonvulsant activity against sc pentylenetetrazole-induced convulsions in mice 30 minutes after ip administration of 300 mg/kg; A=Active; assay type: functional, organism-based; set-up: dose 300 mg/kg; how it was run: as §1
[13] = system: Mus musculus; experiment: Anticonvulsant activity against subcutaneous pentylenetetrazole induced convulsions in mice 4 hr after ip administration of 600 mg/kg.; assay type: functional, organism-based; set-up: dose 600 mg/kg; how it was run: as §1
[14] = system: Mus musculus; experiment: Anticonvulsant activity against maximal electroshock (MES) induced seizures in mice 4 hours after ip administration of 300 mg/kg; A=Active; assay type: functional, organism-based; set-up: dose 300 mg/kg; how it was run: as §2
[15] = Compound for toxicity by rotarod assay method in mice after administration; assay type: organism-based; settings: mouse, in vivo
How it was run: (§3)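 Neurologic deficit was tested in male Carworth Farms No. 1 mice 30 min and 4 h after ip dosing in 30% PEG 400, at 30–600 mg/kg. Each mouse was placed on a 1-in.-diameter knurled plastic rod turning at 6 rpm. Toxicity meant failing to stay on the rod for 1 min.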

[16] = species on record: Mus musculus; experiment: Anticonvulsant activity against maximal electroshock (MES)-induced seizures in mice; assay type: functional; how it was run: as §2
[17] = system: Mus musculus; experiment: Compound was tested for toxicity by rotarod assay method in mice 30 min after ip administration of 600 mg/kg; no activity; assay type: organism-based; set-up: dose 600 mg/kg, route intraperitoneal; settings: in vivo, 0.5 h
[18] = system: Mus musculus; experiment: Anticonvulsant activity against maximal electroshock (MES) induced seizures in mice 30 minutes after ip administration of 300 mg/kg; A=Active; assay type: functional, organism-based; set-up: dose 300 mg/kg; how it was run: as §2
[19] = system: Mus musculus; experiment: Anticonvulsant activity against maximal electroshock (MES) induced seizures in mice 30 minutes after ip administration of 600 mg/kg; A=Active; assay type: functional, organism-based; set-up: dose 600 mg/kg; how it was run: as §2
[20] = system: Mus musculus; experiment: Compound was tested for toxicity by rotarod assay method in mice after intraperitoneal administration after 30 minutes; assay type: functional, organism-based; how it was run: as §3
[21] = system: Mus musculus; experiment: Compound was tested for toxicity by rotarod assay method in mice after intraperitoneal administration after 4 hours; assay type: functional, organism-based; how it was run: as §3
[22] = system: Mus musculus; experiment: Anticonvulsant activity against maximal electroshock (MES) induced seizures in mice 4 hours after ip administration of 100 mg/kg; A=Active; assay type: functional, organism-based; set-up: dose 100 mg/kg; how it was run: as §2
[23] = Protective index measured as the ratio between TD50 and ED50; assay type: ADME; settings: read-out: PI
[24] = system: Mus musculus; experiment: Anticonvulsant activity against maximal electroshock (MES) induced seizures in mice 30 minutes after ip administration of 30 mg/kg; A=Active; assay type: functional, organism-based; set-up: dose 30 mg/kg; how it was run: as §2
[25] = system: Mus musculus; experiment: Compound was tested for toxicity by rotarod assay method in mice 30 min after ip administration of 600 mg/kg; A=Active; assay type: organism-based; set-up: dose 600 mg/kg, route intraperitoneal; settings: in vivo, 0.5 h

SMILES	Anticonvulsant activity [1]	Anticonvulsant activity [2]	Toxicity [3]	Toxicity [4]	Anticonvulsant activity [5]	Anticonvulsant activity [6]	Toxicity [10]	Anticonvulsant activity [13]	other results
Cc1ccc(NC(=O)c2ccccc2N)cc1C	inactive	inactive	Not Active	Not Active	inactive	inactive			
Cc1cccc(NC(=O)c2ccccc2N)c1	inactive	inactive	Not Active	Not Active	inactive	inactive			
Cc1cc(C)cc(NC(=O)c2ccccc2N)c1	inactive	inactive	Not Active	Not Active	inactive	inactive			
Cc1ccc(C)c(NC(=O)c2cccc(N)c2)c1	inactive	inactive	Not Active	Not Active	inactive	inactive			
Cc1cccc(NC(=O)c2cccc(N)c2)c1							Active		Anticonvulsant activity [7]: Active; Toxicity [8]: Active; Anticonvulsant activity [9]: Active; Anticonvulsant activity [11]: Active; Anticonvulsant activity [12]: Active
Cc1ccccc1NC(=O)c1cccc(N)c1							Active	inactive	Toxicity [8]: Active; Anticonvulsant activity [14]: Active; TD50 [15]: 109 mg/kg; ED50 [16]: 44.7 mg/kg; Anticonvulsant activity [11]: Active; Anticonvulsant activity [12]: Active
Cc1ccc(C)c(NC(=O)c2ccccc2N)c1	inactive	inactive	Not Active	Not Active	inactive	inactive			
Cc1ccc(NC(=O)c2cccc(N)c2)cc1					inactive		Active	inactive	Toxicity [17]: Not Active; Anticonvulsant activity [18]: Active; Anticonvulsant activity [14]: Active
CC(C)c1ccccc1NC(=O)c1ccccc1N	inactive	inactive	Not Active	Not Active	inactive	inactive			
Cc1cccc(NC(=O)c2cccc(N)c2)c1C					inactive	inactive		inactive	Anticonvulsant activity [19]: Active; Toxicity [20]: inactive; Toxicity [21]: inactive
Cc1ccc(NC(=O)c2cccc(N)c2)c(C)c1	inactive	inactive	Not Active	Not Active	inactive	inactive			
Cc1ccc(NC(=O)c2ccccc2N)cc1	inactive	inactive	Not Active	Not Active	inactive	inactive			
Cc1cccc(C)c1NC(=O)c1cccc(N)c1					inactive		Active	inactive	Anticonvulsant activity [22]: Active; selectivity ratio [23]: 21.1; Anticonvulsant activity [24]: Active; TD50 [15]: 285 mg/kg; ED50 [16]: 13.5 mg/kg; Toxicity [25]: Active
